Compounds with a hit are over-represented: about 1.2% of the library has one in this group of screens.
PfGluPho inh = PfG6PD (Plasmodium falciparum) enzyme inhibition; PfGluPho enzyme, NADPH resazurin-diaphorase fluorescence; inhibition, % at 20 µM; 350,000 compounds, 0.78% hits; AID 504690;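 active means inhibition reaching at least a set limit at 20 µM in the primary screen, cut at about 59% in these data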;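 further: 0% = DMSO wells with substrate and 100% = DMSO wells lacking glucose-6-phosphate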
G6PDH CS = L. mesenteroides G6PDH inhibition counter-screen. 200,000 compounds, 0.12% hits. inhibition, % at 5 µM. Purified L. mesenteroides G6PDH, diaphorase/resazurin coupled fluorescence, 45 min; in the data active means inhibition above about 50%
HKDC1 inh = inhibitors of human hexokinase HKDC1; recombinant HKDC1, G6PDH/diaphorase resazurin coupled fluorescence; 340,000 compounds, 0.16% hits; inhibition, % at 20 µM; Q2TB90;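 active means inhibition above about 35% when tested at 20 µM, limit read from the data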;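 further: plate controls were DMSO wells with enzyme for no effect and DMSO wells lacking enzyme for full effect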
Target sequence (Q2TB90 whole entry, looked up): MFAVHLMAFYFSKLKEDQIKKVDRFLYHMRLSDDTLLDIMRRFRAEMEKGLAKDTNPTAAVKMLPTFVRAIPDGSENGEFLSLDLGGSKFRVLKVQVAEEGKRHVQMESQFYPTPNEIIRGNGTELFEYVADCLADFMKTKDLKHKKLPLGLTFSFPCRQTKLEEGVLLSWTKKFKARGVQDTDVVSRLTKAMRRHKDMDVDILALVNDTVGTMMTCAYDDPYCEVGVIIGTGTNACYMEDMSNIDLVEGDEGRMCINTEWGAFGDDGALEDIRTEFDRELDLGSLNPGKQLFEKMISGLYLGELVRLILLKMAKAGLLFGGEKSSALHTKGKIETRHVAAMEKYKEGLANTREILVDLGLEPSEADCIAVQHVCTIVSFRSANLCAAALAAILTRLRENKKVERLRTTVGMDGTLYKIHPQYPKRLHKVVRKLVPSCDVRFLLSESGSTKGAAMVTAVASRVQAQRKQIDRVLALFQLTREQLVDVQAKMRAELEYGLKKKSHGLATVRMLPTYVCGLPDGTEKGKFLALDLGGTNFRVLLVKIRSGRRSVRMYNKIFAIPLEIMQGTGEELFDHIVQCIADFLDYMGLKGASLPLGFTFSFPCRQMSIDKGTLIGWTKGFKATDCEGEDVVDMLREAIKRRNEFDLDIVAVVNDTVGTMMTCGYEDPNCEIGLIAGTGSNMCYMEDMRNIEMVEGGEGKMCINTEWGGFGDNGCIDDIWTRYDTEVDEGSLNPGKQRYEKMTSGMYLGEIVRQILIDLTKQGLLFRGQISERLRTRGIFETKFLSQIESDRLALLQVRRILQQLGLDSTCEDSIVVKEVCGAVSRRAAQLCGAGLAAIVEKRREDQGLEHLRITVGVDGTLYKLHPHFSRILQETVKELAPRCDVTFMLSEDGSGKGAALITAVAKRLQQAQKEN
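Assay system: in-house recombinant HK5 (HKDC1) enzyme. Input: HKDC1 at 5 µg/mL. Medium: Tris pH 8.0 buffer with MgCl2, Tween-20, BSA, BME. Dosing: single 20 µM dose. Schedule: 90 min reaction incubation at room temperature, dark. Signal: resazurin-to-resorufin fluorescence via G6PDH and diaphorase coupling, 525/613 nm. Controls: DMSO-enzyme wells negative, buffer-substituted wells positive.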
Diaphorase inh = diaphorase inhibition or chemical oxidation counter-screen; diaphorase resazurin-to-resorufin fluorescence, NADH, 16 min; bacterial (C. kluyveri) enzyme, not human; inhibition, % at 20 µM; 190,000 compounds, 0.69% hits;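 active means primary screen inhibition at 20 µM above a set limit, cut at about 50% in these data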;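 further: plate controls were DMSO with full reaction for no effect and wells lacking NADH for full effect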
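Benchmarks: positive control wells lacking NADH, neutral wells with DMSO only. System: bacterial diaphorase enzyme (C. kluyveri). Input: 0.14 U/mL diaphorase, enzyme working solution. Detection: resorufin fluorescence, excitation 544 nm, emission 590 nm. Times: 16-min room-temperature incubation before reading.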
Diaphorase act = counter-screen for diaphorase-based assays: diaphorase activators and chemical reducers; activation factor at 20 µM; 190,000 compounds, 0.005% hits; Diaphorase/resazurin coupled assay, resorufin fluorescence, 16 min; hits give high values; 1 = vehicle wells, 0 = NADH-free wells;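 active means diaphorase activity raised at least twofold by the compound at 20 µM; inactive means activation factor below 2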
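System – purified diaphorase enzyme from Clostridium kluyveri · Input – enzyme 0.07 U/mL final · Also added – final NADH 0.114 mM, resazurin 0.1 mM · Measured by – fluorescence of resorufin, 544 nm excitation, 590 nm emission · Timing – 16 min enzyme reaction, ambient temperature · Measure – resorufin increase flagging diaphorase activators or reducers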
PfGluPho conf = confirmation of Plasmodium falciparum G6PD inhibitors; recombinant PfGluPho, NADPH-diaphorase-resazurin fluorescence; shares compounds with PfGluPho inh; inhibition, % at 20 µM; 2,400 compounds, 34% hits;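 active means inhibition of at least 50% at 20 µM in any single replicate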;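 further: 0% = DMSO with substrate and 100% = DMSO lacking glucose-6-phosphate substrate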
Diaph ctr 10uM = inhibits diaphorase or oxidizes, flagging false PfG6PD hits. inhibition, % at 20 µM. diaphorase-coupled resazurin reduction, fluorescence, NADPH 10 uM. shares compounds with PfGluPho inh. 820 compounds, 39% hits;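 active means average inhibition reaching 50% or more with the compound at 20 µM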;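 further: resorufin red fluorescence formed as diaphorase reduces resazurin using NADPH; 0% = DMSO with enzyme and 100% = DMSO without enzyme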
Diaphorase 30uM = diaphorase inhibition or oxidation at 30 uM NADPH. 820 compounds, 29% hits. shares compounds with PfGluPho inh. Diaphorase/resazurin coupled assay, resorufin fluorescence. inhibition, % at 20 µM;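 active means inhibition averaging 50% or more, tested at 20 µM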;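 further: 0% = DMSO with enzyme and 100% = DMSO wells lacking diaphorase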
Active calls of the source: *; · = not tested or not shown.

SMILES	PfGluPho inh	G6PDH CS	HKDC1 inh	Diaphorase inh	Diaphorase act	PfGluPho conf	others
Nc1ccc(S(N)(=O)=O)cc1N	60*	·	8	·	·	4
CCn1c(=O)n(CC)c2cc(S(N)(=O)=O)ccc21	18	6	-6	20	0.8	·
COc1ccc(NS(=O)(=O)c2ccc(N3CCCC3)c(N)c2)cc1	-7	·	0	·	·	·
COCc1cc(C)nc2sc(C(=O)N3CCCC3)c(N)c12	-1	1	-8	20	0.8	·
Cn1c(=O)[nH]c(=O)c2c1nc([N+](=O)[O-])n2Cc1ccccc1	86*	·	11	·	·	88*	Diaph ctr 10uM=50;Diaphorase 30uM=51*
CCOC(=O)c1cnc2ccc(C)cc2c1Sc1ccccc1C(=O)OC	104*	1	5	23	0.8	48*	Diaph ctr 10uM=44;Diaphorase 30uM=39
CCOc1ccc(NC(=O)Cn2sc3nc(C)cc(C)c3c2=O)cc1	104*	·	-2	·	·	90*	Diaph ctr 10uM=-30;Diaphorase 30uM=-21
CCOC(=O)Cc1csc(NC(=O)NC2(C(F)(F)F)Oc3ccc(Cl)cc3O2)n1 (configuration not stated)	26	33	-7	42	0.6	·
CC(C)c1nnc(NC(=O)c2cc3ccccc3o2)s1	66*	·	0	·	·	54*	Diaph ctr 10uM=35;Diaphorase 30uM=10
NC(=O)c1ccc(N2CCN(c3ccc(O)cc3)CC2)c([N+](=O)[O-])c1	66*	15	0	42	0.6	22
CCOC(=O)c1csc(NC(=O)CSc2nnnn2-c2ccc(OC)cc2)n1	-18	2	-4	14	0.9	·
Nc1ccc(CNC(=O)OCC2c3ccccc3-c3ccccc32)cc1	117*	·	1	·	·	74*	Diaph ctr 10uM=65*;Diaphorase 30uM=56*
COc1cc(-c2cc(OC)c(O)c(OC)c2)cc(OC)c1O	100*	·	4	·	·	72*	Diaph ctr 10uM=7;Diaphorase 30uM=1
Cc1nnc(N/N=C/c2cc(C)n(-c3ccc(F)cc3)c2C)n1N	78*	13	-9	36	0.6	45
CCOC(=O)[C@H]1[C@H]2COc3ccc(Cl)cc3[C@@H]2N2C(=O)c3cc(F)c(F)cc3NC(=O)[C@@]12C	12	·	-3	·	·	·
Cc1cc(C(=O)Nc2ccc3nc(C)sc3c2)c2ccccc2n1	10	·	-6	·	·	·
CCN(CC)Cc1nc2nc(Cl)c(Cl)nc2[nH]1	10	·	·	·	·	·
Cc1cc(C)c2c(=O)n(CC(=O)Nc3cccc(F)c3)sc2n1	110*	·	-7	·	·	94*	Diaph ctr 10uM=-3;Diaphorase 30uM=0
COc1ccccc1CCC(=O)NNC(=O)c1ccc(Br)cc1	-11	·	-2	·	·	·
O=S(=O)(c1ccc2oc(=S)[nH]c2c1)N1CCCCC1	-21	·	-3	·	·	·
Cc1cc(=O)[nH]c(N/N=C/c2c(C)nn(-c3ccccc3)c2Cl)n1	86*	·	3	·	·	78*	Diaph ctr 10uM=-14;Diaphorase 30uM=-11
c1ccc(COc2ncnc3c2ncn3CCCNC2CCN(Cc3ccccc3)CC2)cc1	2	·	·	·	·	·
O=C(Nc1ccc(N2CCN(C(=O)c3ccccc3)CC2)c(Cl)c1)c1ccco1	-20	11	0	7	0.9	·
Cc1cc(C)c(Nc2n[nH]c(=S)s2)cc1C	67*	·	·	·	·	28
CCCOc1ccc(C(F)(F)F)cc1NC(=O)C1CC(=O)N(Cc2ccco2)C1 (configuration not stated)	-1	·	-5	·	·	·
COc1ccccc1NS(=O)(=O)c1cc(NC(=O)c2cccs2)ccc1N1CCCC1	79*	8	-20	17	0.8	48
O=C(CCNC(=O)C1CCN(S(=O)(=O)c2ccc(F)cc2)CC1)NCc1ccccn1	-3	·	·	·	·	·
CCn1c2ccccc2c2nc3ccccc3nc21	11	0	12	32	0.7	·
Oc1c(N=Nc2ccccc2)sc2ccccc12	60*	·	-2	·	·	13
